Laboratory results as given in ChEMBL document CHEMBL3244187, “Structure--activity relationships in cephalosporins prepared from penicillins. 2. Analogues of cephalexin substituted in the 3-methyl group” (J Med Chem, 1977).
In brackets after ≈: the same amount, converted by molar mass. Activity calls are given as the source filed them. No cut-off for these calls is given here.

How the values were obtained:
[1] = test system: Staphylococcus aureus; assay: Antibacterial activity against beta-lactamase producing benzylpenicillin-resistant Staphylococcus aureus Russell after 18 hrs by serial dilution method; type: functional
Procedure, shortened: (§1)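 MICs by serial dilution on nutrient agar. Inoculum 0.001 mL of undiluted overnight broth culture. Plates incubated 18 h at 37 °C before reading. The S. aureus Russell strain produces β-lactamase and resists benzylpenicillin.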

[2] = test system: Escherichia coli; assay: Antibacterial activity against Escherichia coli after 18 hrs by serial dilution method; type: functional
Procedure, shortened: (§2)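 MICs by serial dilution on nutrient agar. Inoculum 0.001 mL of undiluted overnight broth culture. Plates incubated at 37 °C for 18 h before reading.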

[3] = test system: Salmonella typhi; assay: Antibacterial activity against Salmonella typhi after 18 hrs by serial dilution method; type: functional, Salmonella enterica subsp. enterica serovar Typhi; settings: Salmonella enterica; procedure, shortened: as §1
[4] = test system: Shigella sonnei; assay: Antibacterial activity against Shigella sonnei after 18 hrs by serial dilution method; type: functional; procedure, shortened: as §2
[5] = test system: Klebsiella aerogenes; assay: Antibacterial activity against Klebsiella aerogenes after 18 hrs by serial dilution method; type: functional; procedure, shortened: as §2
[6] = test system: Proteus mirabilis; assay: Antibacterial activity against Proteus mirabilis after 18 hrs by serial dilution method; type: functional; procedure, shortened: as §2
[7] = Drug level in mouse blood at 50 mg/kg, po after 15 mins by microbiological assay
[8] = Drug level in mouse blood at 50 mg/kg, po after 30 mins by microbiological assay; type: ADME, organism-based; parameters: dose 50 mg/kg, route oral; settings: read-out: Drug uptake
Procedure, shortened: (§3)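 Mice given a single 50 mg/kg dose by the route in the line. Groups of five killed at each time point and blood taken from the cut axilla, heparinized and stored at 4 °C. Blood assayed the same day by large-plate microbiological assay with Sarcina lutea NCTC 8340, overnight at 30 °C. Standards made in mouse blood, with pH 7.2 phosphate-buffered saline as diluent.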

[9] = Drug level in mouse blood at 50 mg/kg, po after 1 hr by microbiological assay; type: ADME, organism-based; parameters: dose 50 mg/kg, route oral; settings: read-out: Drug uptake; procedure, shortened: as §3
[10] = Drug level in mouse blood at 50 mg/kg, po after 2 hrs by microbiological assay; type: ADME, organism-based; parameters: dose 50 mg/kg, route oral; settings: read-out: Drug uptake; procedure, shortened: as §3
[11] = Drug level in mouse blood at 50 mg/kg, po after 4 hrs by microbiological assay; type: ADME, organism-based; parameters: dose 50 mg/kg, route oral; settings: read-out: Drug uptake; procedure, shortened: as §3
[12] = Drug level in mouse blood at 50 mg/kg, sc after 10 mins by microbiological assay; type: ADME, organism-based; parameters: dose 50 mg/kg, route subcutaneous; settings: read-out: Drug uptake; procedure, shortened: as §3
[13] = Drug level in mouse blood at 50 mg/kg, sc after 20 mins by microbiological assay; type: ADME, organism-based; parameters: dose 50 mg/kg, route subcutaneous; settings: read-out: Drug uptake; procedure, shortened: as §3
[14] = Drug level in mouse blood at 50 mg/kg, sc after 30 mins by microbiological assay; type: ADME, organism-based; parameters: dose 50 mg/kg, route subcutaneous; settings: read-out: Drug uptake; procedure, shortened: as §3
[15] = Drug level in mouse blood at 50 mg/kg, sc after 1 hr by microbiological assay; type: ADME, organism-based; parameters: dose 50 mg/kg, route subcutaneous; settings: read-out: Drug uptake; procedure, shortened: as §3
[16] = Drug level in mouse blood at 50 mg/kg, sc after 2 hrs by microbiological assay; type: ADME, organism-based; parameters: dose 50 mg/kg, route subcutaneous; settings: read-out: Drug uptake; procedure, shortened: as §3
[17] = Drug level in mouse blood at 50 mg/kg, sc after 4 hrs by microbiological assay; type: ADME, organism-based; parameters: dose 50 mg/kg, route subcutaneous; settings: read-out: Drug uptake; procedure, shortened: as §3
[18] = test system: Staphylococcus aureus; assay: Antibacterial activity against Staphylococcus aureus Smith infected in sc dosed mouse administered 1 hr post infection; type: functional
Procedure, shortened: (§4)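 Infected mice were treated subcutaneously or orally. Protection is expressed as CD50 in mg/kg, as the total dose given.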

[19] = test system: Staphylococcus aureus; assay: Antibacterial activity against Staphylococcus aureus Smith infected in sc dosed mouse administered 1 hr and 5 hrs post infection; type: functional; procedure, shortened: as §4
[20] = test system: Escherichia coli; assay: Antibacterial activity against Escherichia coli 8 infected in sc dosed mouse administered 1 hr post infection; type: functional; procedure, shortened: as §4
[21] = test system: Escherichia coli; assay: Antibacterial activity against Escherichia coli 8 infected in sc dosed mouse administered 1 hr and 5 hrs post infection; type: functional; procedure, shortened: as §4
[22] = test system: Proteus mirabilis; assay: Antibacterial activity against Proteus mirabilis 13 infected in sc dosed mouse administered 1 hr post infection; type: functional; procedure, shortened: as §4
[23] = test system: Proteus mirabilis; assay: Antibacterial activity against Proteus mirabilis 13 infected in sc dosed mouse administered 1 hr and 5 hrs post infection; type: functional; procedure, shortened: as §4
[24] = test system: Staphylococcus aureus; assay: Antibacterial activity against Staphylococcus aureus Smith infected in po dosed mouse administered 1 hr post infection; type: functional; procedure, shortened: as §4
[25] = test system: Staphylococcus aureus; assay: Antibacterial activity against Staphylococcus aureus Smith infected in po dosed mouse administered 1 hr and 5 hrs post infection; type: functional; procedure, shortened: as §4
[26] = test system: Escherichia coli; assay: Antibacterial activity against Escherichia coli 8 infected in po dosed mouse administered 1 hr post infection; type: functional; procedure, shortened: as §4
[27] = test system: Escherichia coli; assay: Antibacterial activity against Escherichia coli 8 infected in po dosed mouse administered 1 hr and 5 hrs post infection; type: functional; procedure, shortened: as §4
[28] = test system: Staphylococcus aureus; assay: Antibacterial activity against Staphylococcus aureus Oxford after 18 hrs by serial dilution method; type: functional; procedure, shortened: as §2
[29] = Drug level in mouse blood at 50 mg/kg, po after 10 mins by microbiological assay; type: ADME, organism-based; parameters: dose 50 mg/kg, route oral; settings: read-out: Drug uptake; procedure, shortened: as §3
[30] = Drug level in mouse blood at 50 mg/kg, po after 20 mins by microbiological assay; type: ADME, organism-based; parameters: dose 50 mg/kg, route oral; settings: read-out: Drug uptake; procedure, shortened: as §3
[31] = Drug level in mouse blood at 50 mg/kg, iv after 10 mins by microbiological assay; type: ADME, organism-based; parameters: dose 50 mg/kg, route intravenous; settings: read-out: Drug uptake; procedure, shortened: as §3
[32] = Drug level in mouse blood at 50 mg/kg, iv after 20 mins by microbiological assay; type: ADME, organism-based; parameters: dose 50 mg/kg, route intravenous; settings: read-out: Drug uptake; procedure, shortened: as §3
[33] = Drug level in mouse blood at 50 mg/kg, iv after 30 mins by microbiological assay; type: ADME, organism-based; parameters: dose 50 mg/kg, route intravenous; settings: read-out: Drug uptake; procedure, shortened: as §3
[34] = Drug level in mouse blood at 50 mg/kg, iv after 1 hr by microbiological assay; type: ADME, organism-based; parameters: dose 50 mg/kg, route intravenous; settings: read-out: Drug uptake; procedure, shortened: as §3
[35] = Drug level in mouse blood at 50 mg/kg, iv after 2 hrs by microbiological assay; type: ADME, organism-based; parameters: dose 50 mg/kg, route intravenous; settings: read-out: Drug uptake; procedure, shortened: as §3
[36] = Drug level in mouse blood at 50 mg/kg, iv after 4 hrs by microbiological assay; type: ADME, organism-based; parameters: dose 50 mg/kg, route intravenous; settings: read-out: Drug uptake; procedure, shortened: as §3
[37] = Drug metabolism in mouse assessed as metabolite level in urine by Sarcina lutea antibacterial assay; type: ADME
Procedure, shortened: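 Urine from dosed mice run on paper strip chromatography in butanol-ethanol-water (4:1:5). Active zones located on agar plates seeded with Sarcina lutea.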

[38] = test system: Pseudomonas aeruginosa; assay: Antibacterial activity against cephalosporin-resistant Pseudomonas aeruginosa after 18 hrs by serial dilution method; type: functional, organism-based; procedure, shortened: as §1
[39] = test system: Morganella morganii; assay: Antibacterial activity against cephalosporin-resistant Proteus morganii after 18 hrs by serial dilution method; type: functional, organism-based; procedure, shortened: as §1
[40] = test system: Enterobacter cloacae; assay: Antibacterial activity against cephalosporin-resistant Enterobacter cloacae after 18 hrs by serial dilution method; type: functional, organism-based; procedure, shortened: as §1

Compound	MIC [4] [µg/mL]	MIC [5] [µg/mL]	concentration at 0.5 h [8] [ng/mL]	concentration at 1 h [9] [ng/mL]	concentration at 2 h [10] [ng/mL]	concentration at 4 h [11] [ng/mL]	concentration at 10 min [12] [ng/mL]	concentration at 20 min [13] [ng/mL]	concentration at 0.5 h [14] [ng/mL]	concentration at 1 h [15] [ng/mL]	concentration at 2 h [16] [ng/mL]	concentration at 4 h [17] [ng/mL]	CD50 [18] [mg/kg]	CD50 [19] [mg/kg]	CD50 [20] [mg/kg]	CD50 [21] [mg/kg]	CD50 [22] [mg/kg]	CD50 [23] [mg/kg]	CD50 [24] [mg/kg]	CD50 [25] [mg/kg]	also measured
CC1=C(C(=O)O)N2C(=O)[C@@H](NC(=O)[C@H](N)c3ccccc3)[C@H]2SC1 [CEPHALEXIN ANHYDROUS]	5 (≈ 14.4 µM)	5 (≈ 14.4 µM)	21700	8300	2500	560	27000	20500	13300	3000	420	< 150	0.46	1	7.4	17	64	84	0.25	0.38	MIC [1]: 5 µg/mL (≈ 14.4 µM); MIC [2]: 12.5 µg/mL (≈ 36 µM); MIC [3]: 5 µg/mL (≈ 14.4 µM); MIC [6]: 12.5 µg/mL (≈ 36 µM); concentration at 0.25 h [7]: 23900 ng/mL; CD50 [26]: 8.5 mg/kg; CD50 [27]: 17 mg/kg; MIC [28]: 1.25 µg/mL (≈ 3.6 µM)
N[C@@H](C(=O)N[C@@H]1C(=O)N2C(C(=O)O)=C(Cc3ccc(C(=O)O)cc3)CS[C@H]12)c1ccccc1	–	2.5 (≈ 5.35 µM)	1600	2400	2300	1900	75200	87400	68800	48000	22000	9300	1.25	1.8	130	60	14	19	17	28	concentration at 10 min [29]: < 1000 ng/mL; concentration at 20 min [30]: < 1000 ng/mL; concentration at 10 min [31]: 70300 ng/mL; concentration at 20 min [32]: 48200 ng/mL; concentration at 0.5 h [33]: 39200 ng/mL; concentration at 1 h [34]: 25400 ng/mL; concentration at 2 h [35]: 4500 ng/mL; concentration at 4 h [36]: 2400 ng/mL; CD50 [26]: >1000 mg/kg; CD50 [27]: 2000 mg/kg; Drug metabolism [37]: metabolite_detected; Activity [38]: inactive; Activity [39]: inactive; Activity [40]: inactive
N[C@@H](C(=O)N[C@@H]1C(=O)N2C(C(=O)O)=C(Cc3cccc(C(=O)O)c3)CS[C@H]12)c1ccccc1	25 (≈ 53.5 µM)	–	1800	1700	1600	550	84200	64200	49600	26200	13700	1600	–	–	–	–	–	–	–	–	concentration at 10 min [29]: 870 ng/mL; concentration at 20 min [30]: 1050 ng/mL; Drug metabolism [37]: metabolite_notdetected; Activity [38]: inactive; Activity [39]: inactive; Activity [40]: inactive
